We go through 89 molecules from PubChem BioAssay AID540295 (The Scripps Research Institute Molecular Screening Center, 2011).

As a reminder, the inhibition is the change of the read-out against control, counted positive when it falls.

The whole screen tested about 360,000 compounds, of which about 1,700 (0.47%) were called active.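 The calls were made as follows: active = inhibition above its plate's cutoff, the mean of tested wells on that plate plus 3 SD (cut at about 29% in these data); inactive = the rest.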 The full list was thinned out, with actives kept by preference.

Melanocortin receptor 4 (Homo sapiens), sequence (P32245 whole entry, looked up): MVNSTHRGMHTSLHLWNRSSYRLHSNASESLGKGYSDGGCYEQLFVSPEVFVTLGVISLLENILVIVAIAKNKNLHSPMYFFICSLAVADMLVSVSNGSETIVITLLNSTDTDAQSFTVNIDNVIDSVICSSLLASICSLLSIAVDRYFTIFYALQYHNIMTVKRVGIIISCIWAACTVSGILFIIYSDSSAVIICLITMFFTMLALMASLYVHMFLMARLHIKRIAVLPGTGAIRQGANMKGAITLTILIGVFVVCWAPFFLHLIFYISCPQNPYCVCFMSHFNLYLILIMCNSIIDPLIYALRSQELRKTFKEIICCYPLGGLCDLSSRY

For this experiment, the target named is Melanocortin receptor 4 (Homo sapiens) (UniProt P32245). Nature of the experiment: blockers of MC4R Gs-cAMP response – cell-based, TR-FRET, antagonist arm of biased-ligand search, primary screen (AID 540295).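 Also: 0% = Melanotan II alone and 100% = Melanotan II plus saturating MCL0020.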 The note with it: MC4R-expressing cells, MTII-stimulated cAMP, LANCE TR-FRET; at 6.5 µM; stronger effect = higher value. An outline of the steps:
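Assay system: U2OS cells stably expressing human melanocortin 4 receptor (MC4R) / Dosing: 6.5 µM / Timing: compound 30 min, challenge 1 h, detection 1 h / Measured by: Eu-cAMP/anti-cAMP TR-FRET, emission 671 nm / Replicates: singlicate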
For the molecule `Cc1ccccc1N1CCN(C2CCCN(C(=O)c3cn4c(C)cccc4n3)C2)CC1` (centres undefined), the inhibition is -0.92% (inactive).
For `O=C(O)CCn1cc(/C=C/C(=O)c2ccc(Cl)cc2)c(-c2cccc(Br)c2)n1`, the inhibition was 32.5% (active).
In the case of `COc1ccc(-c2ccc3c(c2)C2CC3CCN2CCC#N)cc1` (centres undefined), the inhibition is 8.84% (inactive).
As for `O=C(Nc1ccc(S(=O)(=O)Nc2nccs2)cc1)c1cccc(S(=O)(=O)N2CCOCC2)c1`, the inhibition was 13.1% (inactive).
For the molecule `CCCS(=O)(=O)NC(=O)C1(C)CCCN(C(=O)c2cc(C)on2)C1` (centres undefined), the inhibition was 10.6% (inactive).
Consider `COc1ccc(/C=N/OCC(=O)N(Cc2ccccc2)c2ccccc2C(=O)O)cc1`, for which the inhibition was 32.2% (active).
With `COC(=O)COc1ccc(C2NC(=O)NC(C)=C2C(=O)NCc2ccccc2)cc1OC` (centres undefined), the inhibition is 21.9% (inactive).
`Cc1cc(=O)c2ccc(NC(=O)c3ccccc3)cc2[nH]1`: the inhibition was 0.31% (inactive).
The value for `COc1ccccc1N(CC(=O)Nc1c(C)n(C)n(-c2ccccc2)c1=O)S(=O)(=O)c1ccccc1` was -1.81% (inactive); that for `COc1ccccc1NC(=O)c1ccc2nc(N3C(=O)CCC3=O)sc2c1` was 35.1% (active); that for `S=c1[nH]nc(-c2ccco2)n1/N=C/c1ccc(Br)s1` was -2.7% (inactive).
Next, `COc1ccc(Sc2ccc(NC(=O)c3cccc(Cl)c3)cc2C#N)cc1`: 5.3% (inactive); `O=C(c1cnc(Cl)c(Cl)c1)N1CCN(S(=O)(=O)c2ccc(F)cc2)CC1`: 19.3% (inactive); `COc1ccnc(Oc2ccccc2)n1`: 0.1% (inactive).
With `Cc1ccc(C)c(NC2=NCC(=O)N2c2ccc3c(c2)OCCO3)c1`, the inhibition is -2.27% (inactive).
Take `CCOC(=O)COc1nc(C)cc(C(F)(F)F)c1C#N`: the inhibition is -2.8% (inactive).
As to `O=C(CSc1nc2ccc(Nc3nc(N4CCOCC4)nc(N4CCOCC4)n3)cc2s1)NCc1ccco1`, the inhibition is 29.5% (active).
With `CCOCc1nnc(NC(=O)CCS(=O)(=O)Cc2ccccc2)s1`, the inhibition is 4.21% (inactive).
As for `NC1=NC(=O)C(Cc2cccc(Cl)c2)S1` (centres undefined), the inhibition was 6.88% (inactive).
Next, `CC1(C)Cc2ccccc2-c2[nH]c(=S)[nH]c(=O)c21`: 31.3% (active); `[O-][n+]1onc2c1CCc1[nH]c(-c3ccccc3)nc1-2`: 2.02% (inactive).
Regarding `O=C1c2ccccc2C(=O)N1CCc1nn[nH]n1`, the inhibition was 14.6% (inactive).
On to `Cc1c(CCC(=O)O)c(=O)oc2cc(OCc3ccc(Br)cc3)ccc12`, for which the inhibition is 29.8% (active).
Turning to `COc1ccc(C(C)C)cc1S(=O)(=O)Nc1ncn[nH]1`, the inhibition was 32.9% (active).
With `COc1ccc(/C=C/C(=O)c2c(O)cc(OC)cc2OC)cc1`, the inhibition was -19.9% (inactive).
Regarding `CCC1CCCCN1C(=S)Nc1ccc(S(=O)(=O)Nc2ncccn2)cc1` (centres undefined), the inhibition was -1.16% (inactive).
On to `CCOC(=O)C(CC)Sc1ncnc2c1nnn2-c1ccc(F)cc1` (centres undefined), for which the inhibition is 9.91% (inactive).
Regarding `COc1ccc(OC)c(S(=O)(=O)n2c([N+](=O)[O-])cnc2C)c1`, the inhibition was 0.16% (inactive).
Turning to `COC(=O)C[C@H]1C[C@@H]2c3cc(N(C)C)ccc3O[C@@H]2[C@H](CO)O1`, the inhibition was 13% (inactive).
In the case of `COc1ccc(/C=C(\C#N)C(=O)NCCCn2ccnc2)cc1`, the inhibition is 6.52% (inactive).
As to `COC(=O)[C@]1(CC(C)C)N[C@H](c2ccc(SC3CCCCC3)cc2)[C@@H]2C(=O)N(C)C(=O)[C@@H]21`, the inhibition was 4.32% (inactive).
Consider `Cc1cc(C)c(NC(=O)CN2C(=O)NC(Cc3ccccc3)C2=O)c(C)c1` (centres undefined), for which the inhibition was -8.57% (inactive).
With `O=C(N/N=C\C1CC=CCC1)c1ccc(Br)o1` (centres undefined), the inhibition is 6.38% (inactive).
Next, `COc1cccc(NC(=O)Cn2c3ccccc3c3nc4n(c(=O)c32)CCS4)c1`: 19.8% (inactive); `Cc1cc(=O)n2nc(N3CCCC(C(=O)N4CCN(C)CC4)C3)sc2n1` (centres undefined): 0.44% (inactive).
On to `COc1ccc(NC(=O)/C(Cl)=C(/Cl)S(=O)Cc2ccc(C)cc2)cn1` (centres undefined), for which the inhibition is 57.8% (active).
As for `CC(NS(=O)(=O)c1ccc(Br)cc1)C(=O)NCC1CCCO1` (centres undefined), the inhibition was 40.5% (active).
Next, `O=C(COC(=O)Cn1cnc2ccccc2c1=O)NCC12CC3CC(CC(C3)C1)C2`: 29.2% (active); `CCN(CCCNC(=O)C1CCN(S(=O)(=O)c2cnc[nH]2)CC1)c1ccccc1`: 17.3% (inactive); `CN(C)S(=O)(=O)c1ccc(NC(=O)COC(=O)Cn2[nH]c(=O)c3ccccc3c2=O)cc1`: 9.38% (inactive).
As to `COc1ccc2oc(N)nc2c1`, the inhibition is -3.46% (inactive).
For the molecule `CN(C)c1ccc(C2Nc3ccccc3C(=O)N2NS(=O)(=O)c2ccccc2)cc1` (centres undefined), the inhibition was -6.61% (inactive).
With `Cc1ccc(SC(CC(=O)c2ccc(C(C)(C)C)cc2)C(=O)O)cc1` (centres undefined), the inhibition was 31.2% (active).
Next, `O=C(NCc1ccccc1)C1=C[C@@H](C2CCCCC2)C[C@@H](OCc2ccc(CO)cc2)O1`: 4.66% (inactive); `CC(=O)CSc1nc(CCc2ccccc2)c(C#N)c(=O)[nH]1`: 7.06% (inactive); `Cc1ccc(NC(=O)Cn2c(=O)n(CCC(=O)NC3CCN(Cc4ccccc4)CC3)c(=O)c3ccccc32)cc1`: 8.52% (inactive).
Regarding `O=S(=O)(NCC1CCCO1)c1cnc(Cl)c(Cl)c1` (centres undefined), the inhibition is 24.7% (inactive).
In the case of `CCOC(=O)C1(C)CCCN(C(=O)c2ccc(F)c(Cl)c2)C1` (centres undefined), the inhibition was -0.84% (inactive).
Regarding `COc1ccc(-n2nc(C(=O)Nc3cc(OC)c(OC)c(OC)c3)c3ccccc3c2=O)c(OC)c1`, the inhibition was 31.6% (active).
Take `O=C(Nc1nnc(Cc2ccccc2)s1)c1cnccn1`: the inhibition was 20.4% (inactive).
Regarding `CCOc1ccc(Nc2nc(Cl)nc(N3CCN(c4ccc(OC)cc4)CC3)n2)cc1`, the inhibition is 29.1% (active).
In the case of `C=CCn1c(=S)[nH]c2scc(-c3ccco3)c2c1=O`, the inhibition is 29.6% (active).
On to `COCC(C)NC(=O)c1ccc(-n2nc(C(F)(F)F)cc2-c2cccs2)cc1` (centres undefined), for which the inhibition was 11.7% (inactive).
Consider `COCC(=O)Nc1c(C(=O)N2CCCC2)oc2ccccc12`, for which the inhibition is 2.6% (inactive).
Regarding `CN(C)/C(CN1CCCCC1)=C1\N=C(c2ccccc2)OC1=O`, the inhibition is 7.27% (inactive).
The value for `Cc1ccc(Sc2cc(C(=O)c3ccccc3C(=O)O)ccc2[N+](=O)[O-])cc1` was -7.09% (inactive); that for `CC(C)CC(=O)Nc1cc(C(F)(F)F)ccc1N1CCOCC1` was 8.93% (inactive); that for `O=C(Nc1nnc(Cc2ccc(Cl)cc2)s1)c1cccnc1` was 33.8% (active).
Turning to `COc1ccc(S(=O)(=O)N2CCOC2CNC(=O)C(=O)NCc2ccc(F)cc2)cc1` (centres undefined), the inhibition was 5.37% (inactive).
Take `Cn1c(SCc2ccc(F)cc2)nnc1-c1ccncc1`: the inhibition was 0.33% (inactive).
With `NC(=O)CSc1nnc(NC(=O)c2ccc(Br)o2)s1`, the inhibition was -2.81% (inactive).
Regarding `COC(=O)C1=C(C)N(C)C(=O)NC1c1ccc([N+](=O)[O-])o1` (centres undefined), the inhibition was -8.39% (inactive).
For `C=CCn1c(SCC(=O)c2c(N)n(C)c(=O)n(C)c2=O)nc2sc(CC)cc2c1=O`, the inhibition is 8.69% (inactive).
For the molecule `Cc1ccccc1N1CC(C(=O)Nc2ccc3c(c2)OCO3)CC1=O` (centres undefined), the inhibition is 8.22% (inactive).
On to `O=C1NC[C@@H](c2ccccc2)OC(=O)[C@H](Cc2ccc(F)cc2)CC/C=C/C[C@H]1CC(=O)N(CCO)Cc1ccccc1`, for which the inhibition was 7.53% (inactive).
In the case of `Cc1cc(=O)oc2cc(NC(=O)C3CC(=O)N(Cc4ccccc4)C3)ccc12` (centres undefined), the inhibition was 15.7% (inactive).
Take `O=C(CSc1nc(Nc2ccccc2)nc(N2CCOCC2)n1)Nc1cc(Cl)ccc1O`: the inhibition is -4.1% (inactive).
With `Cc1ccc(C)c(S(=O)(=O)N2CCN(CC(=O)Nc3ccc([N+](=O)[O-])cc3)CC2)c1`, the inhibition was 34.2% (active).
Consider `Cc1oc2cc(Br)c(O)c(Br)c2c1C(=O)c1ccccc1`, for which the inhibition was 0.99% (inactive).
The value for `COC(=O)c1ccc(Sc2ccc(F)cc2)c(N)c1` was -11.2% (inactive).
For `COc1ccc(CCNC(=O)COC(=O)c2ncc(Cl)c(Cl)c2Cl)cc1OC`, the inhibition was 14.8% (inactive).
As to `CC(=O)c1ccccc1NC(=O)COC(=O)C1COc2ccccc2O1` (centres undefined), the inhibition is 16.3% (inactive).
As to `COc1ccc(N2C(=O)C3C(C2=O)C(C(=O)c2ccccc2)N2CCCC32)cc1` (centres undefined), the inhibition is 30.8% (active).
Consider `CN(c1ccccc1)S(=O)(=O)c1ccc(NC(=O)COc2ccccc2)cc1`, for which the inhibition was -6.55% (inactive).
On to `CC(=O)c1cccc(NC(=O)C2CCCN(S(=O)(=O)c3cccc4nonc34)C2)c1` (centres undefined), for which the inhibition is 0.67% (inactive).
For the molecule `Cc1c(Cl)cccc1NC(=O)NCc1ccc(C)n1C`, the inhibition is 5.07% (inactive).
For the molecule `O=C(O)c1ccc2c(=O)n3c(nc2c1)/C(=C/c1ccc(Cl)c([N+](=O)[O-])c1)CC3`, the inhibition is 0.52% (inactive).
Consider `Cn1c(=O)c2c(nc(N3CCCCCC3)n2CC(O)COc2ccc(Cl)cc2)n(C)c1=O` (centres undefined), for which the inhibition was 19.6% (inactive).
The value for `COc1ccc2c(c1)c1nc3n(c(=O)c1n2CC(=O)Nc1ccccc1)CCS3` was -10.3% (inactive).
For `Cc1ccccc1-n1nnnc1SCCCC(=O)c1ccc(F)cc1`, the inhibition was 0.07% (inactive).
In the case of `CCOC(=O)N1CCN(C(=O)C2CCN(S(C)(=O)=O)CC2)CC1`, the inhibition was 3.32% (inactive).
Consider `CC(CNc1ccc([N+](=O)[O-])c2cccnc12)Nc1c([N+](=O)[O-])cc(C(F)(F)F)cc1[N+](=O)[O-]` (centres undefined), for which the inhibition is 7.59% (inactive).
With `COc1cc(C(=O)NCc2ccc(-n3cccc3)cc2)cc(OC)c1OC`, the inhibition was 5.76% (inactive).
As to `O=S(=O)(Cc1noc(-c2ccc(OC(F)(F)F)cc2)n1)c1ccc(F)cc1`, the inhibition was 4.42% (inactive).
Consider `COc1cccc(NC(=O)c2nn(-c3ccc(OC)cc3OC)c(=O)c3ccccc23)c1`, for which the inhibition is -1.09% (inactive).
Regarding `CC1(C)Cc2ccccc2/C(=C/C(=O)c2ccccc2)N1`, the inhibition is -4.86% (inactive).
For `CCOC(=O)C1CCN(Cc2nnc(-c3cccc(Br)c3)o2)CC1`, the inhibition was 7.07% (inactive).
Regarding `COc1cc(C(=O)N2CCOC23CCN(Cc2ccccc2)CC3)cc(OC)c1OC`, the inhibition is 0.19% (inactive).
As for `O=C1c2ccccc2S(=O)(=O)c2cc(N3CCN(c4ccccn4)CC3)ccc21`, the inhibition was 11.1% (inactive).
